Results gathered from unrelated publications.
Each line is one published result; the experiments were not run side by side.
Organism: Staphylococcus aureus
Read-out: microbial growth

The MIC of CC1(C)S[C@@H]2[C@H](NC(=O)[C@H](N)c3ccccc3)C(=O)N2[C@H]1C(=O)O is reported as 16 µg/mL (broth dilution; ATCCBAA44).
The MIC of Cc1ccc2nc(-c3ccccc3O)[nH]c2c1 is reported as 128 µg/mL (broth dilution; ATCC29213 MSSA).
The MIC of NC[C@H]1O[C@H](O[C@H]2[C@H](O)[C@@H](O[C@H]3O[C@H](CO)[C@@H](O)[C@H](N)[C@H]3O)[C@H](N)C[C@@H]2N)[C@H](N)C[C@@H]1O is reported as 6.25 µM (147; clinical isolate).
CC(C)Oc1c(NC(=O)c2ccc(NC(=O)[C@H](CC(N)=O)NC(=O)c3ccc(NC(=O)c4ccc(F)cc4)cc3)cc2)ccc(C(=O)Nc2ccc(C(=O)O)cc2)c1O has an MIC of 2 µg/mL (ATCC29213).
The MIC of CSc1ccc(-c2nc3ccc(C)cc3n2Cc2ccccc2)cc1 is reported as 128 µg/mL (broth dilution; ATCC29213 MSSA).
CC(=O)NC[C@H]1CN(c2ccc(N3CCOCC3)c(F)c2)C(=O)O1 gave an MIC of 2 µg/mL (broth dilution; MRSA NRS384 USA300; drug-resistant strain).
CC(=O)NC[C@H]1CN(c2ccc(N3CCOCC3)c(F)c2)C(=O)O1 has an MIC of 1.56 µg/mL (clinical isolate).
The MIC of Cc1cc(Nc2ncnc3ccc(NC4=NC(C)(C)CO4)cc23)ccc1Oc1ccn2ncnc2c1 is reported as greater than 30 µM (NCTC8325).
Cc1ccc(NCc2ccc(Oc3ccccn3)cc2)cc1 has an MIC of 1.8 µg/mL.
O=C(O)c1cccc2ccccc12 has an MIC of greater than 128 µg/mL.
The MIC of CO[C@H]1/C=C/O[C@@]2(C)Oc3c(C)c(O)c4c(O)c(c(/C=N/N5CCN(C)CC5)c(O)c4c3C2=O)NC(=O)/C(C)=C\C=C\[C@H](C)[C@H](O)[C@@H](C)[C@@H](O)[C@@H](C)[C@H](OC(C)=O)[C@@H]1C is reported as 0.0078 µg/mL (broth dilution; ATCC29213; 24 h).
With C[C@@H](Oc1cc(-n2cnc3ccc(CN4CCN(C)CC4)cc32)sc1C(N)=O)c1ccccc1C(F)(F)F the MIC was greater than 30 µM (NCTC8325).
For COc1c(C)c(OC(=O)c2ccccc2)c(C)c(O)c1C(=O)/C=C/c1ccccc1, the MIC was 5000 µg/mL (broth dilution; ATCC25923).
CS(=O)(=O)c1cccc(-c2nnc(NC(=O)c3ccc(-c4ccccc4)cc3)o2)c1 gave an MIC of greater than 128 µg/mL.
The MIC of CN(C)c1ccc(-c2ccc3cc4c(c(O)c3c2)C(=O)C2=C(O)[C@]3(O)C(=O)C(C(N)=O)=C(O)[C@@H](N(C)C)[C@@H]3C[C@@H]2C4)cc1 is reported as 32 µg/mL (broth dilution; ATCC29213).
Cn1cnc2c(F)c(Nc3ccc(Br)cc3Cl)c(C(=O)NOCCO)cc21 has an MIC of greater than 30 µM (NCTC8325).
CC(C)Oc1c(NC(=O)c2ccc(NC(=O)[C@H](CC(N)=O)NC(=O)c3ccc(NC(=O)Cc4ccc(C#N)cc4)cc3)cc2)ccc(C(=O)Nc2ccc(C(=O)O)cc2)c1O gave an MIC of greater than 64 µg/mL (ATCC29213).
The MIC of C/C=C(\C)c1cc(OC(=O)c2c(O)c(C)c(O)c(Cl)c2/C(C)=C/C)c(C)c(O)c1C(=O)O is reported as 64 µg/mL (broth dilution; 16339).
Cc1ccc(C)n1-c1ccc(-c2nnc(-c3cccc([N+](=O)[O-])c3)[nH]2)cc1 gave an MIC of 8 µg/mL (broth dilution; ATCC11632; 18 h).
The MIC of CC(C)Oc1c(NC(=O)c2ccc(NC(=O)[C@H](CC(N)=O)NC(=O)c3ccc(NC(=O)c4ccc(C5(C(F)(F)F)N=N5)cc4)cc3)cc2)ccc(C(=O)Nc2ccc(C(=O)O)cc2)c1O is reported as greater than 64 µg/mL (ATCC29213).
With Cc1cc(Nc2cc(N3CCN(C)CC3)nc(/C=C/c3ccccc3)n2)n[nH]1 the MIC was greater than 30 µM (NCTC8325).
With O=C(O)c1cn(C2CC2)c2cc(N3CCNCC3)c(F)cc2c1=O the MIC was 9.43 µM (broth dilution; 24 h).
The MIC of C=CC(=O)Nc1cccc(Oc2nc(Nc3ccc(N4CCN(C)CC4)cc3OC)ncc2Cl)c1 is reported as greater than 30 µM (NCTC8325).
The MIC of Cc1ccc2nc(-c3ccc(Cl)c(Cl)c3)n(Cc3ccccc3)c2c1 is reported as 32 µg/mL (broth dilution; ATCC29213 MSSA).
With NC[C@@H]1O[C@H](O[C@H]2[C@@H](O)[C@H](O[C@@H]3[C@@H](O)[C@H](N)C[C@H](N)[C@H]3O[C@H]3O[C@H](CN)[C@@H](O)[C@H](O)[C@H]3N)O[C@@H]2CO)[C@H](N)[C@@H](O)[C@@H]1O the MIC was 5 to 10 µg/mL (NEWMAN).
The MIC of O=C1NC(=S)S/C1=C\c1ccc(-c2ccc(N(c3ccccc3)c3ccccc3)cc2)cc1 is reported as 250 µg/mL (broth dilution; ATCC43300).
C/C=C(\C)c1cc(O)c(C)c(OC(=O)c2c(C)c(Cl)c(O)c(Cl)c2O)c1 gave an MIC of 4 µg/mL (broth dilution; ATCC29213).
CO[C@H]1[C@H](O[C@H]([C@H]2O[C@@H](n3ccc(=O)[nH]c3=O)[C@H](O)[C@@H]2O)[C@H](NCCCNC(=O)[C@@H](NC(=O)[C@@H](NC(=O)N[C@H](C(=O)O)C(C)C)[C@@H]2CCN=C(N)N2)[C@@H](OC(=O)CCCCCCCCCCCCN(O)C(=N)N)C(C)C)C(=O)O)O[C@H](CN)[C@H]1O gave an MIC of 18 µg/mL (NEWMAN).
For O=C(Nc1ccc(Nc2ccccc2)cc1)Nc1ccc(Cl)c(C(F)(F)F)c1, the MIC was 3 µM (NCTC8325; 24 h).
CN[C@H](CC(C)C)C(=O)N[C@H]1C(=O)N[C@@H](CC(N)=O)C(=O)N[C@H]2C(=O)N[C@H]3C(=O)N[C@H](C(=O)N[C@H](C(=O)O)c4cc(O)cc(O)c4-c4cc3ccc4O)[C@H](O)c3ccc(c(Cl)c3)Oc3cc2cc(c3O[C@@H]2O[C@H](CO)[C@@H](O)[C@H](O)[C@H]2O[C@H]2C[C@](C)(N)[C@H](O)[C@H](C)O2)Oc2ccc(cc2Cl)[C@H]1O has an MIC of 1 µg/mL (broth dilution; 6917).
With Clc1ccc(-c2nc3ccccc3[nH]2)c(Cl)c1 the MIC was 128 µg/mL (broth dilution; ATCC29213 MSSA).
For CC1(C)S[C@@H]2[C@H](NC(=O)[C@H](N)c3ccccc3)C(=O)N2[C@H]1C(=O)O, the MIC was 1 µg/mL (broth dilution; ATCC29213).
With O=C(O)CN1C(=O)/C(=C/c2ccc(-c3ccc(N(c4ccccc4)c4ccccc4)cc3)c3ccccc23)NC1=S the MIC was greater than 1000 µg/mL (broth dilution; ATCC25923).
For Cc1ccc2nc(-c3ccco3)n(Cc3ccccc3)c2c1, the MIC was 128 µg/mL (broth dilution; ATCC29213 MSSA).
CC(C)Oc1c(NC(=O)c2ccc(NC(=O)[C@H](CC(N)=O)NC(=O)c3ccc(NC(=O)c4ccc(C#N)cc4)cc3)cc2)ccc(C(=O)Nc2ccc(C(=O)O)cc2)c1O has an MIC of 0.25 µg/mL (ATCC29213).
With O=C(CCCCCCCCCC[P+](c1ccccc1)(c1ccccc1)c1ccccc1)Nc1ccc(O)c(O)c1.[Br-] the MIC was 16 µg/mL (broth dilution; ATCC43300 MRSA; 18 h).
O=C(O)CN1C(=O)/C(=C/c2ccc(-c3ccc(N(c4ccccc4)c4ccccc4)cc3)c3ccccc23)SC1=S gave an MIC of 1000 µg/mL (broth dilution; ATCC6538).
CCCCCCC#Cc1cncc(-c2nnc(SCc3ccc([N+](=O)[O-])o3)n2C)c1 has an MIC of no less than 20 µg/mL (MRSA; drug-resistant strain).
With c1cncc(CN2CCC(n3ncc4c(N5CCOCC5)nc(-c5ccc6[nH]ccc6c5)nc43)CC2)c1 the MIC was greater than 30 µM (NCTC8325).
For CSc1nc2nnnc(O)c2s1, the MIC was greater than 128 µg/mL.
With CN(C[C@@H]1COCCO1)S(=O)(=O)Nc1ccc2ccc3ncc(-c4cnn(C)c4)cc3c(=O)c2c1 the MIC was 30 µM (NCTC8325).
For O=[N+]([O-])c1cccc(-c2nc3ccccc3[nH]2)c1, the MIC was 64 µg/mL (broth dilution; ATCC29213 MSSA).
